Source: ChEMBL document CHEMBL1155982 (Bioorg Med Chem Lett, 2009)

Assays:
[1] = Intrinsic cytotoxicity against human MES-SA/Dx5 cells; format: functional
Outline: (§1)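 MES-SA/DX5 (P-gp-overexpressing human sarcoma) cells seeded at 1.2 × 10⁴ cells/well and incubated 24 h at 37 °C. They were then exposed for 60 h to varying concentrations of test compound, with or without 100 nM Taxol. Survival was read by Cell Counting Kit-8, and GI₅₀/EC₅₀ were taken from the concentration series.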

Cytochrome P450 3A4 = Cytochrome P450 3A4 (Homo sapiens, UniProt P08684); assay: Inhibition of human CYP3A4; format: ADME
[2] = Cytotoxicity against human MES-SA/Dx5 cells; format: functional, cell-based; outline: as §1

Chain of Cytochrome P450 3A4 (P08684 whole entry): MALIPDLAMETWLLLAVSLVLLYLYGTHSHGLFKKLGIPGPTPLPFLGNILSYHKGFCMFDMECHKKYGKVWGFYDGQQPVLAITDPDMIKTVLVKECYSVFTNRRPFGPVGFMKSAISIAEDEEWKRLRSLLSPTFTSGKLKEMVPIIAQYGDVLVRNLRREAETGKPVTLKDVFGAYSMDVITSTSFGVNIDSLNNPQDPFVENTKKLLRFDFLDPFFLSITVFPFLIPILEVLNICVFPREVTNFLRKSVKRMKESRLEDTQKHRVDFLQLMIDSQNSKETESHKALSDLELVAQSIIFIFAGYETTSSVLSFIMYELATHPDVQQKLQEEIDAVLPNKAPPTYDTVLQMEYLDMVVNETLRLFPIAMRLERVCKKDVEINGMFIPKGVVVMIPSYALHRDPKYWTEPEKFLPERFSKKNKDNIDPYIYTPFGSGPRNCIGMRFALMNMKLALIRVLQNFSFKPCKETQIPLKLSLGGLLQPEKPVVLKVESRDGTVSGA

Row | IC50 (Cytochrome P450 3A4) [µM] | SMILES | GI50 [1] [µM] | IC50 [2] [µM]
1 | – | COC(=O)c1cccc(NC(=O)COc2ccc(C34CC5CC(CC(C(=O)N6CCN(Cc7ccc(F)cc7)CC6)(C5)C3)C4)cc2)c1 | > 20 | –
2 | – | COC(=O)c1cccc(NC(=O)COc2ccc(C34CC5CC(CC(C(=O)OCc6ccccc6)(C5)C3)C4)cc2)c1 | > 20 | –
3 | 0.89 | COC(=O)c1cccc(NC(=O)COc2ccc(C34CC5CC(CC(C(=O)N6CCN(Cc7ccc(OC)cc7)CC6)(C5)C3)C4)cc2)c1 | 14 | –
4 | 0.82 | COC(=O)c1cccc(NC(=O)COc2ccc(C34CC5CC(CC(C(=O)N6CCN(Cc7cccc(OC)c7)CC6)(C5)C3)C4)cc2)c1 | 13.2 | –
5 | 2.03 | COC(=O)c1cccc(NC(=O)COc2ccc(C34CC5CC(CC(C(=O)N6CCN(Cc7ccc(C(F)(F)F)cc7)CC6)(C5)C3)C4)cc2)c1 | > 20 | –
6 | – | CC(=O)O[C@H]1C(=O)[C@@]2(C)[C@H]([C@H](OC(=O)c3ccccc3)[C@]3(O)C[C@H](OC(=O)[C@H](O)[C@@H](NC(=O)c4ccccc4)c4ccccc4)C(C)=C1C3(C)C)[C@]1(OC(C)=O)CO[C@@H]1C[C@@H]2O [PACLITAXEL] | 7.54 | 7.54
7 | – | COC(=O)c1cccc(NC(=O)COc2ccc(C34CC5CC(CC(C(=O)NCCN(C)C)(C5)C3)C4)cc2)c1 | > 20 | –
8 | – | COC(=O)c1cccc(NC(=O)COc2ccc(C34CC5CC(CC(C(N)=O)(C5)C3)C4)cc2)c1 | 14.3 | –
9 | – | COc1cc2c(cc1OC)CN(C(=O)C13CC4CC(C1)CC(c1ccc(OCC(=O)Nc5cccc(C(=O)NCc6ccco6)c5)cc1)(C4)C3)CC2 | > 20 | –
10 | – | COC(=O)c1ccc(NC(=O)COc2ccc(C34CC5CC(CC(C(=O)N6CCc7cc(OC)c(OC)cc7C6)(C5)C3)C4)cc2)cc1 | 14.3 | –
11 | – | COC(=O)c1cccc(NC(=O)COc2ccc(C34CC5CC(CC(C(=O)NCc6ccc(OC)c(OC)c6)(C5)C3)C4)cc2)c1 | > 20 | –
12 | – | COC(=O)c1cccc(NC(=O)COc2ccc(C34CC5CC(CC(C(=O)N6CCc7cc(OC)c(OC)cc7C6)(C5)C3)C4)cc2)c1 | > 20 | –
13 | – | COc1ccc(CCN(C)CCCC(C#N)(c2ccc(OC)c(OC)c2)C(C)C)cc1OC (stereo not given) | > 20 | –
14 | – | COC(=O)c1cccc(NC(=O)COc2ccc(C34CC5CC(CC(C(=O)Nc6ccc(C(C)(C)C)cc6)(C5)C3)C4)cc2)c1 | > 20 | –
15 | – | COc1cc2c(cc1OC)CN(C(=O)C13CC4CC(C1)CC(c1ccc(OCC(=O)Nc5cccc6cccnc56)cc1)(C4)C3)CC2 | > 20 | –
16 | – | COc1cc2c(cc1OC)CN(C(=O)C13CC4CC(C1)CC(c1ccc(OCC(=O)Nc5cccc(C(F)(F)F)c5)cc1)(C4)C3)CC2 | 12.1 | –
17 | – | COc1cc2c(cc1OC)CN(C(=O)C13CC4CC(C1)CC(c1ccc(OCC(=O)Nc5cccc(C(N)=O)c5)cc1)(C4)C3)CC2 | 16.3 | –
18 | > 5 | COc1cc2c(cc1OC)CN(C(=O)C13CC4CC(C1)CC(c1ccc(OCC(=O)Nc5cccc(C#N)c5)cc1)(C4)C3)CC2 | > 20 | –
19 | 3.79 | COC(=O)c1ccccc1NC(=O)COc1ccc(C23CC4CC(CC(C(=O)N5CCc6cc(OC)c(OC)cc6C5)(C4)C2)C3)cc1 | > 20 | –
